Bioassay records (PubChem)
HSF1 activator: HSF-1 activators, primary screen, NIH3T3-HGL cells, MG132 stress, luminescence, single point; NIH3T3-HGL HSF-1 luciferase reporter, 8 h; 100% = twice DMSO control signal; activation, % at 9 µM; hit rate 1.7% among 300,000;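 active = mean replicate activation of at least 50% with a set share of replicates each reaching 50%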;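 note: 0% = median of the neutral control wells and 100% = twice that signal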
HSF1 inh: HSF1 inhibitors in luciferase reporter cells, primary screen, cell-based, NIH3T3, luminescence; NIH3T3-HGL HSE-luciferase, MG132-induced, luminescence 8 h; hits give low values; activity change, negative = inhibition, % at 7.5 µM (by protocol); hit rate 0.77% among 300,000; AID 2098, 2009;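 active = more than half of replicate wells show activity change below -50%, luminescence cut by over half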;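 note: luciferase reports HSF-1 transcriptional activity via heat shock element; 0% = median of DMSO wells and -100% = zero luminescence signal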
GPR7 antagonist: GPR7 receptor antagonists, primary screen, cell-based, fluorescence, single concentration. Neuropeptides B/W receptor type 1 (Homo sapiens), P48145. GPR7-expressing cells, fluorescence antagonist assay. inhibition, % at 4.4 µM. hit rate 1.1% among 290,000. AID 1861, 2009; in the data active = inhibition above about 16%, passing the limit was not always enough;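 note: cells stimulated with the agonist NPW; 0% = agonist with vehicle and 100% = vehicle without agonist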
Target sequence (P48145 whole entry, looked up): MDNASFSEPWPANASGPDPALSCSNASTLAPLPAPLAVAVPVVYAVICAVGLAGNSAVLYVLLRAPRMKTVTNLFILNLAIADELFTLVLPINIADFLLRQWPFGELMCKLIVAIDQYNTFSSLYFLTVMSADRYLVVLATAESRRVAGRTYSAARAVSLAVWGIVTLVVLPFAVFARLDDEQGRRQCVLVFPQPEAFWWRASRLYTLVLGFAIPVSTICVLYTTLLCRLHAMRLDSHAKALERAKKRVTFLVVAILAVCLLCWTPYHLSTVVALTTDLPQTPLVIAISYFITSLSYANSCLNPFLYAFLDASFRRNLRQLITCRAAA
Jurkat NFkB inh: inhibitors of induced NF-kB luciferase reporter, primary screen, TCR NF-kB activation inhibitor project, cell-based, luminescence, uHTS. hit rate 0.53% among 330,000. inhibition, % at 4 µM. AID 435003, 2010. Jurkat, PMA/ionomycin-induced NF-kB luciferase reporter; in the data active = inhibition above about 50%
697 NFkB inh: inhibitors of PMA/ionomycin-induced NF-kB reporter, 697 cells, primary screen, B-cell NF-kB inhibitor project, cell-based, luminescence, uHTS. hit rate 0.33% among 330,000. inhibition, % at 4 µM. 697 B-cell NF-kB luciferase reporter, 16 h; in the data active = inhibition above about 35%
T cruzi repl: inhibitors of intracellular T. cruzi growth, primary screen, luminescence, NIH3T3 host cells; T. cruzi beta-gal in NIH3T3, 90 h; inhibition, % (no concentration beside the values); hit rate 1.4% among 300,000;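 active = mean inhibition across valid replicates above about 55%, limit read from the data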;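 note: signal also drops with host cell toxicity which is not excluded here; 0% = plate median of DMSO wells and 100% = zero luminescence signal; higher percent means less beta-gal luminescence so fewer parasites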
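System – NIH/3T3 host cells with β-galactosidase reporter T. cruzi · Doses – single 50 nL compound addition per well in DMSO · Reagent – 5000 T. cruzi trypomastigotes/well · Medium – Low-serum DMEM with 2% FBS · Timing – ≥90 h infection period, 3 h prior cell attachment · Evaluation – parasite load inhibition, % · Technique – GalScreen luminescence, 60 min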
The depositor's hits bear a star; ? = inconclusive; . = not tested or not shown; ! = not active in a repeat. The list is not random: actives were taken first. Their share in the collection is about 4.8%.

SMILES	HSF1 activator	HSF1 inh	GPR7 antagonist	Jurkat NFkB inh	697 NFkB inh	T cruzi repl
COc1cccc(CC2(CO)CCN(S(=O)(=O)c3ccc(OC)cc3OC)CC2)c1	-67	-56*	12	4	2	-3
Cc1ccc(N(C(=O)c2ccco2)C2C=CS(=O)(=O)C2)cc1 (stereo not given)	-17	-1	-1	-2	2	-15
Cc1nc2cc(NC(=O)CCS(=O)(=O)c3ccccc3)ccc2s1	52*	22	-4	-96	-52	-7
CC(C)(C)c1cc(C(=O)N2CCc3ccccc3C2)ccn1	3	-5	2	5	-14	7
CCCNC(=O)c1oc2ccc3c(c2c1C)C(=O)CC(C)(C)O3	59*	52	-2	-127	-192	12
Cc1ccc(C(=O)Nc2ccc(N3CCN(C)CC3)cc2)cc1C	-56	-51*	-6	-95	-109	-11
CC(C)(C)OC(=O)C[C@@H]1C/C=C\C[C@@H](CC(=O)N(CCO)Cc2ccccc2)C(=O)N[C@H](C(C)(C)C)COC1=O	.	.	.	5	20	.
O=C1CCc2cc(S(=O)(=O)Nc3ccccc3F)ccc2N1	.	.	.	5	4	.
CC(C)(C)C(=O)NC(=S)NNC(=O)c1ccncc1	3	-1	-8	-14	9	-17
Cc1ccc(S(=O)(=O)N2CCC(C(=O)Nc3ccc(S(=O)(=O)N4CCCC4)cc3)CC2)cc1C	0	1	.	12	19	74*
Cc1ccc(CNC(=O)C2CCN(S(=O)(=O)N3CCC4(CC3)OCCO4)CC2)cc1	7	0	-20	6	13	-18
CC12CCC(C/C1=N\N=C1\NC(=O)/C(=C\c3ccc(Cl)cc3)S1)C2(C)C (stereo not given)	-94	-94*	-9	-8	-40	33
CCOc1ccc(/C=N/NC(=O)C(O)c2ccccc2)c(O)c1 (stereo not given)	-86	-82*	-20	1	5	3
O=C(Cn1nc(C(=O)O)c2ccccc2c1=O)Nc1cccc(S(=O)(=O)N2CCCCC2)c1	.	.	.	2	-5	.
Cc1cc2ccccc2n1CCNC(=O)COc1ccccc1	-7	8	.	-1	-2	58*
CCC(=O)Nc1ccc(C(=O)COC(=O)c2sc(C)nc2C)cc1	.	.	.	18	12	.
CCOc1ccc(Nc2nc3ccccc3n2C)cc1	72*	30	.	-73	-47	-16
O=C(NCc1ccc2c(c1)OCO2)c1ccc(N2CCCCCC2)c([N+](=O)[O-])c1	14	12	4	17	7	59*
CCc1ccc(-c2cc(C(F)(F)F)n3nc(C(=O)Nc4c(C)nn(Cc5ccccc5C)c4C)cc3n2)s1	-2	3	-2	9	-46	59*
CC(=O)C1C(=O)c2c(cccc2[N+](=O)[O-])C1=Nc1ccc(S(N)(=O)=O)cc1 (stereo not given)	-92	-91*	-5	-10	-7	-5
COc1ccc(/C=N/Nc2nncn2N)cc1Br	78*	47	-10	-4	-13	7
CC1CCCN(c2ccc(C(=O)NCc3ccc4c(c3)OCO4)cc2[N+](=O)[O-])C1 (stereo not given)	9	4	-10	3	1	38
Cc1ccc(-c2cc(C(=O)N3CCN(c4ncccn4)CC3)c3cc(Br)ccc3n2)o1	76*	47	-5	-7	24	10
CC(Sc1nnnn1C)C(=O)Nc1ccc2c(c1)OCCO2 (stereo not given)	11	6	-12	1	8	-6
Cc1cc(C)c(S(=O)(=O)c2ccccc2C)c(Cl)n1	11	2	-3	1	1	55*
SMILES	HSF1 activator	HSF1 inh	GPR7 antagonist	Jurkat NFkB inh	697 NFkB inh	T cruzi repl
COc1ccc(Cl)cc1/C=C(\C#N)C(N)=O	-17	-9	-3	1	-18	-8
Cc1cccc(C(=O)Oc2ccc(/C=N/NC(=O)c3ccccc3O)cc2)c1	55*	53	-5	-21	-63	-8
Cc1cc(Nc2ccc(N(C)C)cc2)n2ncnc2n1	17	4	-15	-5	11	-8
Cc1cccc(S(=O)(=O)c2c(N)n(/N=C/c3ccccc3)c3nc4ccccc4nc23)c1	7	-1	6	6	8	31
O=c1[nH]c(CSc2ccccn2)nc2c1cnn2-c1ccccc1	57*	27	-6	-2	-10	5
Cc1ccc(CC2CC(=O)N(Cc3ccco3)C2=O)cc1 (stereo not given)	73*	42	8	7	-5	-9
CCOC(=O)c1c(C)c(C(=O)NCCc2ccccc2)c(C)n1C	77*	40	-5	-40	-30	3
CCOc1ccc(-c2nnc(SCc3nc4ccccc4[nH]3)n2N)cc1	63*	46	-6	-1	6	11
O=S1(=O)N=C(Nc2ccc(O)cc2)c2ccccc21	-9	-4	-8	-1	7	-8
Cc1ccc(S(=O)(=O)N2CCN(S(C)(=O)=O)C2)cc1	-70	-63*	-12	-6	6	-12
O=C(OCc1ccc(F)cc1)c1cc(S(=O)(=O)N2CCCCC2)ccc1N1CCOCC1	26	14	.	5	-11	26
COc1ccc(OC)c(CCNC(=O)c2cccc(NC(=O)C3=C(C)OCCS3)c2)c1	-2	2	21	32	0	-14
OC(COc1ccc2ccccc2c1)Cn1ccnc1 (stereo not given)	6	5	-3	3	11	48
CCCn1cnc2c(=S)nc(N)[nH]c21	-4	-4	18*	17	17	-12
CCN(CC)CCN1C(=O)c2ccccc2NC1c1ccc(N(C)C)cc1 (stereo not given)	8	-4	1	-2	-5	-26
O=[N+]([O-])c1ccc(/C=N/Nc2nc(-c3ccccc3)c3cc(Br)ccc3n2)o1	2	-5	20	11	26	?
Cc1cccc(OCC(=O)Nc2ccc3c(c2)OCCO3)c1	.	.	3	-61	-24	.
CCOC(=O)Cn1nnc(-c2cccc(OC)c2)n1	67*	24	-5	-8	7	-14
Cc1cc(C)cc(Oc2ncnc3c2ncn3Cc2c(Cl)cccc2Cl)c1	0	-5	-4	3	14	60*
CCn1c(-c2ccc(F)cc2)cnc1SCC(=O)N1CCCCC1C (stereo not given)	.	.	7	.	.	.
